Laboratory results as given in publication PMC3512081 (Journal of immunology (Baltimore, Md. : 1950), 2011).
Several values for one entry are separate records, joined by “and”; a condition that tells them apart may be missing. Identical values can stand only once. Like-named read-outs stand apart in the source and are kept apart here.

Assays:
[1] = tested on: IDO-transduced (C7) EG7 cells; assay: 3H-L-tryptophan uptake by IDO positive EG7 cells; assay type: cell-based, mouse; conditions: for tryptophan uptake maintained: 0.05mM, EG7-C7 cells, absence of BCH; for fold lower affinity of the additional transporter versus the first transporter: IDO positive C7 cells, equation based on two independent systems; for effect on tryptophan uptake, inhibitor alone: IDO positive cells
Summary of the method: (§1)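 EG7 mouse T lymphoma cells: wild-type, GFP-only lentivirus controls, or an IDO/GFP lentivirus-transduced clone. Cultured 48 h, washed, then held 20-30 min in PBS or sodium-free choline buffer (pH 7.4). 3H-L-tryptophan was added at 50 pmol/ml and incubated a fixed time at 37°C. Uptake was stopped by spinning cells through oil. Competitors: BCH, D- or L-Met titrations, glutamine. Duplicate samples. Ki fitted assuming one or two transport systems.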

[2] = tested on: IDO induced tryptophan transporter; assay type: cell-based, human; conditions: for effect on tryptophan uptake in the presence of 2.5mM glutamine: IDO positive Hela cells, L-tryptophan at 2mM
Summary of the method: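 IFN-γ-treated or human IDO-lentivirus-transduced Hela cells are grown 48h to 90-100% confluence, washed, then preincubated 20-30 min in PBS or choline buffer (pH 7.4). Add 3H-L-tryptophan at 50pmol/ml with competing amino acid and take uptake at 37°C under initial-rate conditions over 3 min. Stop with 20mM L-lysine in ice-cold PBS, lyse in 1% NaOH/0.1% SDS, and count by liquid scintillation.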

[3] = tested on: EG7 WT and GFP-transduced cells; assay: 3H-L-tryptophan uptake by IDO negative EG7 cells; assay type: cell-based, mouse
Summary of the method: as §1

[4] = tested on: WT and GFP-transduced Hela cells; assay: 3H-L-tryptophan uptake by IDO negative Hela cells; assay type: cell-based, human; conditions: for effect of excess unlabelled amino acid on 3H-tryptophan uptake: IDO negative Hela cells, high concentration (5mM glycine, histidine, glutamine)
Summary of the method: (§2)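 HeLa cells were used untreated, GFP-transduced, human-IDO lentivirus-transduced, or given 1000 U/ml IFNγ for 48 h, and assayed at 90-100% confluence. Preincubated 20-30 min in PBS or choline buffer (pH 7.4). 3H-L-tryptophan was added at 50 pmol/ml, with initial-rate uptake over 3 min at 37°C. Stopped with 20mM L-lysine in ice-cold PBS, then NaOH/SDS lysis and scintillation counting. Competitors: BCH, D/L-Met, 5mM histidine, glycine or glutamine, and titrations. Triplicates, normalized; Student's t-test.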

[5] = tested on: IDO-lentivirus transduced or IFN-γ treated Hela cells; assay: 3H-L-tryptophan uptake by IDO positive Hela cells; assay type: cell-based, human; conditions: for Ki: read-out: Ki for 3H-tryptophan uptake; for effect of excess unlabelled amino acid on 3H-tryptophan uptake: high concentration (5mM glycine, histidine, glutamine)
Summary of the method: as §2

histidine uptake = assay: 14C-histidine uptake; assay type: cell-based; conditions: data not shown
activated human T cells = assay: Tryptophan uptake by activated human T cells; assay type: cell-based; conditions: preliminary data, not shown
[6] = WT and GFP-transduced Hela cells

**Q.** Which results are given for NC1(C(=O)O)CC2CCC1C2 (stereo not drawn) [BCH, 2-aminobicyclo-(2,2,1)-heptane-2-carboxylic acid]?
**A.** effect on transporter-mediated 3H-L-tryptophan uptake ([1]; high concentrations, IDO positive EG7 cells, sodium-free): completely abolished; effect on tryptophan uptake in the presence of 2.5mM glutamine [2]: no additional inhibition; effect on transporter-mediated 3H-L-tryptophan uptake ([3]; high concentrations, EG7-WT and GFP cells, sodium-free): completely abolished; effect on 3H-tryptophan uptake [4, 6]: strongly inhibited; Ki ([4]; read-out: Ki for 3H-tryptophan uptake, control Hela cells): 12 µM; Ki ([5]; IDO transduced Hela cells): ~300 µM; Ki ([5]; IFN-γ treated Hela cells): ~600 µM

**Q.** Which results are given for CSCC[C@@H](N)C(=O)O [D-Met, D-Methionine]?
**A.** tryptophan uptake maintained [1]: greater than 40%; fold higher Ki in IDO positive cells than IDO negative cells ([1]; EG7 cells, single uptake system calculation): approximately 10 fold; fold lower affinity of the additional transporter versus the first transporter [1]: 10 fold; Ki ([1]; read-out: Ki calculated based on a single tryptophan uptake system, IDO positive EG7 cells): 100 to 300 µM; inhibition of tryptophan uptake ([3]; 0.05mM, WT and GFP-expressing EG7 cells, absence of BCH): over 80%; effect on 3H-tryptophan uptake [4, 6]: strongly inhibited

**Q.** For N[C@H](Cc1c[nH]c2ccccc12)C(=O)O [D-tryptophan], which “effect on tryptophan uptake in the presence of 2.5mM glutamine” value (“effect … of 2.5mM glutamine” below) [2] is on record?
**A.** minimal inhibition

**Q.** For N[C@@H](Cc1ccc(O)c(O)c1)C(=O)O [L-Dopa, L-3,4-dihydroxyphenylalanine], which “effect … of 2.5mM glutamine” value [2] is on record?
**A.** inhibited

**Q.** CSCC[C@H](N)C(=O)O [L-Met, L-methionine] was tested. Which tryptophan uptake maintained [1] did it give?
**A.** greater than 40%

**Q.** And the “fold lower affinity of the additional transporter versus the first transporter” value [1]?
**A.** 10 fold

**Q.** What about the inhibition at 50 µM ([3]; Mus musculus, EG7, read-out: inhibition of tryptophan uptake) of the same compound?
**A.** > 80%

**Q.** What about the “effect on 3H-tryptophan uptake” value [4, 6] of the same compound?
**A.** strongly inhibited

**Q.** Which “effect on tryptophan uptake, inhibitor alone” value ([1]; data not shown) does the source give for CNC(C)(C)C(=O)O [MeAIB, methyl-aminoisobutyric acid] here?
**A.** minimal effect

**Q.** For CCN1C(=O)C=CC1=O [NEM, N-ethyl maleimide], which “effect on tryptophan uptake, inhibitor alone” value ([1]; data not shown) is on record?
**A.** minimal effect

**Q.** With NC(=O)CC[C@H](N)C(=O)O [glutamine] as the compound, how does the “tryptophan uptake in the presence of glutamine” value ([1]; murine EG7-IDO positive cells, data not shown) read?
**A.** resistant to inhibition

**Q.** What about the “effect on uptake of 14C-histidine” value (histidine uptake) of the same compound?
**A.** inhibited

**Q.** What about the “tryptophan uptake in the presence of glutamine” value ([3]; WT and GFP-transduced EG7 cells, data not shown) of the same compound?
**A.** inhibited

**Q.** What about the “effect of excess unlabelled amino acid on 3H-tryptophan uptake” value (“effect of excess unlabelled amino acid” for short) [4] of the same compound?
**A.** completely inhibited

**Q.** What about the “effect of glutamine alone on tryptophan uptake” value [4, 6] of the same compound?
**A.** completely abolished

**Q.** What about the “sensitivity of tryptophan uptake to inhibition” value (activated human T cells) of the same compound?
**A.** highly sensitive to inhibition

**Q.** What about the tryptophan uptake maintained ([5]; 5mM, IDO positive Hela cells) of the same compound?
**A.** over 50%

**Q.** And the “fold increase in Ki for IDO positive cells compared with IDO negative controls” value ([5]; Hela cells)?
**A.** 10 fold

**Q.** What about the “effect of excess unlabelled amino acid” value ([5]; IDO positive Hela cells) of the same compound?
**A.** a proportion of the tryptophan uptake was retained

**Q.** NCC(=O)O [glycine] was tested. Which “effect of excess unlabelled amino acid” value [4] did it give?
**A.** no effect

**Q.** What about the “effect of excess unlabelled amino acid” value ([5]; IDO positive Hela cells) of the same compound?
**A.** no effect

**Q.** N[C@@H](Cc1c[nH]cn1)C(=O)O [histidine] was tested. Which “effect on uptake of 14C-histidine” value (histidine uptake) did it give?
**A.** inhibited

**Q.** And the “effect of excess unlabelled amino acid” value [4]?
**A.** completely inhibited

**Q.** What about the “fold increase in Ki for IDO positive cells compared with IDO negative controls” value ([5]; Hela cells) of the same compound?
**A.** 10 fold

**Q.** What about the “effect of excess unlabelled amino acid” value ([5]; IDO positive Hela cells) of the same compound?
**A.** a proportion of the tryptophan uptake was retained

**Q.** How did the “effect … of 2.5mM glutamine” value [2] turn out when N[C@@H](Cc1ccccc1)C(=O)O [phenylalanine] was run?
**A.** inhibited

**Q.** What about the “inhibition of tryptophan uptake in the presence of glutamine” value ([2]; IFN-γ-treated and IDO transduced Hela cells, 2.5mM glutamine) of the same compound?
**A.** over 50%

**Q.** N[C@@H](Cc1c[nH]c2ccccc12)C(=O)O [tryptophan, L-tryptophan] was tested. Which “effect on uptake of 14C-histidine” value (histidine uptake) did it give?
**A.** inhibited

**Q.** What about the “effect … of 2.5mM glutamine” value [2] of the same compound?
**A.** reduced to baseline

**Q.** And the Ki ([2]; read-out: Ki of the induced glutamine-resistant 3H-tryptophan transport, IDO positive tumor cells, 2.5mM glutamine)?
**A.** 2.3 to 4.2 µM and 3 µM

**Q.** What about the “effect of excess unlabelled amino acid” value [4] of the same compound?
**A.** effectively competed

**Q.** What about the “calculated Ki compared between cell types” value ([5]; Hela cells, IDO positive versus IDO negative) of the same compound?
**A.** almost identical

**Q.** What about the “effect of excess unlabelled amino acid” value ([5]; IDO positive Hela cells) of the same compound?
**A.** effectively competed

**Q.** N[C@@H](Cc1ccc(O)cc1)C(=O)O [tyrosine] was tested. Which “effect … of 2.5mM glutamine” value [2] did it give?
**A.** little additional effect
